System: progressive or refractory brain tumors
Test: Tumor response assessment
Assay type: in vivo, human
In short: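 Oral once-daily dosing, 21 of 28 days, for up to 26 courses. Response by bi-dimensional MR measurement. CR: all enhancing tumor gone. PR: ≥50% reduction. Both held ≥8 weeks on stable or decreasing corticosteroids. PD: >25% increase from smallest measurement, new lesion, or neurologic worsening. Patients receiving ≥1 dose evaluable.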

How did the objective response (Stratum I and II) turn out when CC(=O)c1c(C)c2cnc(Nc3ccc(N4CCNCC4)cn3)nc2n(C2CCCC2)c1=O [palbociclib] was run?
The objective response was “No patients on either stratum had an objective response”.

What about the time on treatment (Stratum II, 3 subjects (2 at 50 mg/m^2 and 1 at 75 mg/m^2)) of the same compound?
The time on treatment was 4 courses.

What about the time on treatment (one patient with GBM, 75 mg/m^2) of the same compound?
Its time on treatment is 6 courses.

What about the time on treatment (one patient with anaplastic ependymoma, Stratum I, 75 mg/m^2) of the same compound?
Its time on treatment is 18 courses.

Source: article PMC8414988 (Pediatric blood & cancer, 2021)
